Measurements published in ChEMBL document CHEMBL1127605, “Synthesis of naphthalenesulfonic acid small molecules as selective inhibitors of the DNA polymerase and ribonuclease H activities of HIV-1 reverse transcriptase” (J Med Chem, 1994).

Columns and labels:
MT4 [1] = experiment: 50% cytotoxic concentration was determined on HIV-1 (HTLV-IIIB) in MT-4 cells; assay type: functional; settings: Homo sapiens
[2] = target: Human immunodeficiency virus type 1 reverse transcriptase (Human immunodeficiency virus 1) (UniProt Q72547); experiment: Inhibition of DNA polymerase activity of HIV-1 reverse transcriptase (at 50 uM)
In short: (§1)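 Recombinant HIV-1 RT (BH-10 proviral clone, E. coli-expressed, purified to homogeneity, ~66 kDa) preincubated 5 min at 30 °C with test compound (50 μM for DNA polymerase, 200 μM for RNase H); reaction started with substrate, 30 min at 37 °C; residual activity expressed relative to initial linear rate without drug.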

[3] = target: Human immunodeficiency virus type 1 reverse transcriptase (Human immunodeficiency virus 1) (UniProt Q72547); experiment: Inhibition of Ribonuclease H activity of HIV-1 reverse transcriptase (at 200 uM); in short: as §1
[4] = target: Human immunodeficiency virus type 1 reverse transcriptase (Human immunodeficiency virus 1, UniProt Q72547); experiment: The 50% inhibitory concentration was measured as inhibition of Ribonuclease H activity of reverse transcriptase
MT4 [5] = experiment: 50% effective antiviral concentration was determined on HIV-1 (HTLV-IIIB) in MT-4 cells; assay type: functional, cell-based; settings: Homo sapiens

SMILES | Initial activity [2] | Initial activity [3] | IC50 [4] | CC50 (MT4 [1]) | EC50 (MT4 [5])
CCCCCCCCCCCCCCCC(=O)Nc1c(O)cc(S(=O)(=O)O)c2ccccc12 | 0.02% | 3% | 47.6 µM | 21 µM | > 21 µM
CC(C)CCCC(C)C1CCC2C3CC=C4CC(OC(=O)Nc5cc(S(=O)(=O)O)cc6cc(S(=O)(=O)O)cc(O)c56)CC[C@]4(C)C3CC[C@]12C (stereo not given in full) | 0% | 0% | – | > 500 µM | > 500 µM
O=S(=O)(O)c1cccc2ccc(OS(=O)(=O)c3ccc(-c4ccc(S(=O)(=O)Oc5ccc6cccc(S(=O)(=O)O)c6c5)cc4)cc3)cc12 | 0% | 48% | – | – | –
O=S(=O)(O)c1cc(S(=O)(=O)O)c2cc(NS(=O)(=O)c3ccc(-c4ccc(S(=O)(=O)Nc5ccc6cc(S(=O)(=O)O)cc(S(=O)(=O)O)c6c5)cc4)cc3)ccc2c1 | 0.9% | 28% | – | – | –
CCCCCCCCCCCCCCCC(=O)Nc1ccc(S(=O)(=O)O)c2ccccc12 | 100% | 98% | – | 47 µM | > 47 µM
Nc1ccc(S(=O)(=O)O)c2ccccc12 | 100% | 88% | – | – | –
CCCCCCCCCCCCCCCC(=O)Nc1ccc(S(=O)(=O)O)c2cccc(S(=O)(=O)O)c12 | 0.16% | 2.8% | 27.5 µM | 225 µM | 100 µM
O=C(CCCCCCC(=O)Nc1ccc(S(=O)(=O)O)c2ccccc12)Nc1ccc(S(=O)(=O)O)c2ccccc12 | 90% | 59% | – | – | –
CCCCCCCCCCCCCCCc1nc2c(cc(S(=O)(=O)O)c3ccccc32)o1 | 0.2% | 68% | – | 42 µM | > 42 µM
CCCCCCCCCCCCCCCC(=O)Nc1c(OC(=O)CCCCCCCCCCCCCCC)cc(S(=O)(=O)O)c2ccccc12 | 0.03% | 5.3% | – | 41 µM | > 41 µM
O=C(CCCCCCCCC(=O)Nc1cc(S(=O)(=O)O)cc2cc(S(=O)(=O)O)cc(O)c12)Nc1cc(S(=O)(=O)O)cc2cc(S(=O)(=O)O)cc(O)c12 | 0% | 30% | – | – | –
Cc1cc(C)c(S(=O)(=O)Oc2ccc3cccc(S(=O)(=O)O)c3c2)c(C)c1S(=O)(=O)Oc1ccc2cccc(S(=O)(=O)O)c2c1 | 13% | 23% | – | 228 µM | 42 µM
CCCCCCCCCCCCCCCC(=O)Oc1cc(S(=O)(=O)O)c2ccccc2c1N | 6.5% | 7.5% | – | 38 µM | > 38 µM
O=C(Oc1cc(S(=O)(=O)O)cc2cc(S(=O)(=O)O)ccc12)c1ccc(-c2ccc(C(=O)Oc3cc(S(=O)(=O)O)cc4cc(S(=O)(=O)O)ccc34)cc2)cc1 | 0.2% | 0% | 14.4 µM | > 500 µM | 81.5 µM
O=C(CCCCCCCCCCC(=O)Nc1ccc(S(=O)(=O)O)c2ccccc12)Nc1ccc(S(=O)(=O)O)c2ccccc12 | 100% | 32% | – | > 500 µM | 260 µM
CCCCCCCCCCCCCCCC(=O)Oc1cc(S(=O)(=O)O)cc2cc(S(=O)(=O)O)cc(OC(=O)CCCCCCCCCCCCCCC)c12 | 0% | 27% | – | – | –
Nc1ccc(S(=O)(=O)O)c2cccc(S(=O)(=O)O)c12 | 100% | 100% | – | – | –
O=C(CCCCCCCCC(=O)Nc1ccc(S(=O)(=O)O)c2ccccc12)Nc1ccc(S(=O)(=O)O)c2ccccc12 | 94% | 70% | – | – | –

Second part, led by results:

Initial activity [2] | Initial activity [3] | IC50 [4] | SMILES | CC50 (MT4 [1]) | EC50 (MT4 [5])
25% | 17% | – | O=S(=O)(O)c1cccc2ccc(OS(=O)(=O)c3cccc4c(S(=O)(=O)Oc5ccc6cccc(S(=O)(=O)O)c6c5)cccc34)cc12 | – | –
2% | 32% | – | Cc1cc(C)c(S(=O)(=O)Nc2cc(C(=O)O)c(O)c(S(=O)(=O)O)c2)c(C)c1S(=O)(=O)Nc1cc(C(=O)O)c(O)c(S(=O)(=O)O)c1 | – | –
46% | 75% | – | O=C(O)c1cc(NS(=O)(=O)c2cccc3c(S(=O)(=O)Nc4cc(C(=O)O)c(O)c(S(=O)(=O)O)c4)cccc23)cc(S(=O)(=O)O)c1O | – | –
16% | 51% | – | O=S(=O)(O)c1cc(S(=O)(=O)O)c2cc(NS(=O)(=O)c3cccc4c(S(=O)(=O)Nc5ccc6cc(S(=O)(=O)O)cc(S(=O)(=O)O)c6c5)cccc34)ccc2c1 | – | –
100% | 84% | – | O=C(CCCCCCC(=O)Nc1ccc(S(=O)(=O)O)c2cccc(S(=O)(=O)O)c12)Nc1ccc(S(=O)(=O)O)c2cccc(S(=O)(=O)O)c12 | – | –
54% | 57% | – | O=C(CCCCCCCCC(=O)Nc1ccc(S(=O)(=O)O)c2cccc(S(=O)(=O)O)c12)Nc1ccc(S(=O)(=O)O)c2cccc(S(=O)(=O)O)c12 | – | –
90% | 92% | – | O=C(Nc1ccc(S(=O)(=O)O)c2cccc(S(=O)(=O)O)c12)c1ccc(C(=O)Nc2ccc(S(=O)(=O)O)c3cccc(S(=O)(=O)O)c23)cc1 | – | –
13% | 16% | – | O=C(CCCCCCCCCCC(=O)Nc1ccc(S(=O)(=O)O)c2cccc(S(=O)(=O)O)c12)Nc1ccc(S(=O)(=O)O)c2cccc(S(=O)(=O)O)c12 | – | –
0% | 43% | 215 µM | O=S(=O)(O)c1ccc2c(OS(=O)(=O)c3cccc4c(S(=O)(=O)Oc5cc(S(=O)(=O)O)cc6cc(S(=O)(=O)O)ccc56)cccc34)cc(S(=O)(=O)O)cc2c1 | 322 µM | 39 µM
